Results taken from the M2OR odorant receptor database.

Assays:
Settings in all cases: stereoisomer not certain
UniProt Q8VG27 = target: T1, UniProt Q8VG27
T1 sequence (whole entry): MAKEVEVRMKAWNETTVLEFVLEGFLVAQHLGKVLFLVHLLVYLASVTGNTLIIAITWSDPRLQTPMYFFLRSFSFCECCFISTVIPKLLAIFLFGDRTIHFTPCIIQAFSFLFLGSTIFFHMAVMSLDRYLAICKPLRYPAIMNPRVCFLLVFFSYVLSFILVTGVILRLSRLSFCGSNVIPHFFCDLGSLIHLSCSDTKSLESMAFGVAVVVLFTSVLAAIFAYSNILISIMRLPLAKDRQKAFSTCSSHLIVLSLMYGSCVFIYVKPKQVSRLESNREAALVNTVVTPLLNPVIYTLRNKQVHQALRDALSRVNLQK
Method in brief: (§1)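 Whether a receptor–molecule pair is responsive (active) rests on the original authors' judgment that its measured signal was statistically different from baseline. Pairs without that judgment are non-responsive (inactive). Sources used varied assay methods, commonly transient luciferase assays in mammalian cell lines.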

UniProt Q8VG53 = target: T2, UniProt Q8VG53
T2 sequence (whole entry): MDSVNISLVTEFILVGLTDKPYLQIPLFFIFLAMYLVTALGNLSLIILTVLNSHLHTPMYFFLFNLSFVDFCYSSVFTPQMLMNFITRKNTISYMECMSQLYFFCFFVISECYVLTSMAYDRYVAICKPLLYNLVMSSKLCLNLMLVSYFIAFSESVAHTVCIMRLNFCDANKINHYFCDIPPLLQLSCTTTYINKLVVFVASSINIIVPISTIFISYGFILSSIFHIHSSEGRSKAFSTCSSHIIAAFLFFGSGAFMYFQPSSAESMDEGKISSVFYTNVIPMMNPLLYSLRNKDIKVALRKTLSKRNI
Method in brief: as §1

UniProt Q8VG64 = target: T3, UniProt Q8VG64
T3 sequence (whole entry): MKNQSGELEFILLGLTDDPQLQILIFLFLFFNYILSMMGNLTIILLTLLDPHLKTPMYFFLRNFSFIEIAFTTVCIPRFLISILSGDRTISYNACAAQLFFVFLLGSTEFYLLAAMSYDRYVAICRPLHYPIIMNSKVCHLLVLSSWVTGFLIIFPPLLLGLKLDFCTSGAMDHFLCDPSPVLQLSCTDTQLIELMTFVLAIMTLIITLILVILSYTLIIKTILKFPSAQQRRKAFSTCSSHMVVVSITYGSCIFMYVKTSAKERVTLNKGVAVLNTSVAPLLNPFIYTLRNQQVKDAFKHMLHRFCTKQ
Method in brief: as §1

UniProt Q8VGB9 = target: T4, UniProt Q8VGB9
T4 sequence (whole entry): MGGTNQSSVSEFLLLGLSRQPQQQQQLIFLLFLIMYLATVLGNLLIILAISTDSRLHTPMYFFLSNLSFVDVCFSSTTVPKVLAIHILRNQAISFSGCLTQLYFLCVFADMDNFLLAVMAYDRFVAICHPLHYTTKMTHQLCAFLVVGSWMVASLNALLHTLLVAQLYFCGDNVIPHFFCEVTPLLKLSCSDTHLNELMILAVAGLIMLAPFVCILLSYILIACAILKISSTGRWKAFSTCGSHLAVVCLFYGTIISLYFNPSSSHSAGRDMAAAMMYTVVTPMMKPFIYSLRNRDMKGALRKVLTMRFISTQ
Method in brief: as §1

UniProt Q8VGC6 = target: T5, UniProt Q8VGC6
T5 sequence (whole entry): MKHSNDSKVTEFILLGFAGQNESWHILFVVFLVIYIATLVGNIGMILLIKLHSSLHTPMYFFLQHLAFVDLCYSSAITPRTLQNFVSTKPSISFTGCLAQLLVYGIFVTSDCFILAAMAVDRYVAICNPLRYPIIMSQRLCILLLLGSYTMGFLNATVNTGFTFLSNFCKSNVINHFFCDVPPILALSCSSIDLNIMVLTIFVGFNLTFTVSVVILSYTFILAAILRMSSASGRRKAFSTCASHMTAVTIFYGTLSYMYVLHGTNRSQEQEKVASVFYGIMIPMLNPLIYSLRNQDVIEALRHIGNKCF
Method in brief: as §1

UniProt Q8VGJ3 = target: T6, UniProt Q8VGJ3
T6 sequence (whole entry): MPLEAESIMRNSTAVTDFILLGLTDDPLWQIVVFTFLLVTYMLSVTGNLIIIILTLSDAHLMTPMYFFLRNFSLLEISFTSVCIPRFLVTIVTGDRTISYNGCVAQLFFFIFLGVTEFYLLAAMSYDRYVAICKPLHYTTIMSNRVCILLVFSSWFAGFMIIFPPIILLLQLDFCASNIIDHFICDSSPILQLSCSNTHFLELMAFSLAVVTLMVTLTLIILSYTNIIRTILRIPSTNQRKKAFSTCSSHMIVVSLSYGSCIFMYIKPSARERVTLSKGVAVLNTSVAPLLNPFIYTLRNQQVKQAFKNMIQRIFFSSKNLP
Method in brief: as §1

UniProt Q8VGL0 = target: T7, UniProt Q8VGL0
T7 sequence (whole entry): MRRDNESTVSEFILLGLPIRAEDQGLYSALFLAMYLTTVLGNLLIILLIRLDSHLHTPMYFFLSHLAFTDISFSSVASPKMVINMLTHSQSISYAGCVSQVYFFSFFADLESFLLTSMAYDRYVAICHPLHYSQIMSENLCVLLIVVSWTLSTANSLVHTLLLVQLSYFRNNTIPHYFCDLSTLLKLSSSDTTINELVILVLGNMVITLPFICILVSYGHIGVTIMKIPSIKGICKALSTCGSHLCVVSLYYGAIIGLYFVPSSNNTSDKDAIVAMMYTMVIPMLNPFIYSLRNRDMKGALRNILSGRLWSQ
Method in brief: as §1

UniProt Q8VG28 = target: UniProt Q8VG28
Method in brief: as §1

UniProt Q8VG49 = target: T8, UniProt Q8VG49
T8 sequence (whole entry): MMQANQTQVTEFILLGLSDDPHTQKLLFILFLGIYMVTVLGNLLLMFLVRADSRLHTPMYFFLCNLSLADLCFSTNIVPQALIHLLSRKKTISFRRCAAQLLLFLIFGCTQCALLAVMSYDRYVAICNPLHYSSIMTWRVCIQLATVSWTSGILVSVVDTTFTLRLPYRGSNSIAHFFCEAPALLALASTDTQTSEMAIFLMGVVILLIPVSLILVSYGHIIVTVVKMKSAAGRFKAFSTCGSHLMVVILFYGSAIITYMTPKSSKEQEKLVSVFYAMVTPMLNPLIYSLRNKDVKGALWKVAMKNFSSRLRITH
Method in brief: as §1

UniProt Q8VG77 = target: T9, UniProt Q8VG77
T9 sequence (whole entry): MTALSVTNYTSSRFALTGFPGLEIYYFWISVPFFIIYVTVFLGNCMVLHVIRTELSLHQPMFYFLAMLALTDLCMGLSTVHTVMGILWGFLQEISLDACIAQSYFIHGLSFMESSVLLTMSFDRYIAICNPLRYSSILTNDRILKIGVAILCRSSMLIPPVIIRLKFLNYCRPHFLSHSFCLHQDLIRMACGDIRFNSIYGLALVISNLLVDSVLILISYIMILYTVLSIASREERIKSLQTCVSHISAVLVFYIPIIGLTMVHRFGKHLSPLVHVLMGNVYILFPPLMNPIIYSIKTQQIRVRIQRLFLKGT
Method in brief: as §1

UniProt Q8VG96 = target: T10, UniProt Q8VG96
T10 sequence (whole entry): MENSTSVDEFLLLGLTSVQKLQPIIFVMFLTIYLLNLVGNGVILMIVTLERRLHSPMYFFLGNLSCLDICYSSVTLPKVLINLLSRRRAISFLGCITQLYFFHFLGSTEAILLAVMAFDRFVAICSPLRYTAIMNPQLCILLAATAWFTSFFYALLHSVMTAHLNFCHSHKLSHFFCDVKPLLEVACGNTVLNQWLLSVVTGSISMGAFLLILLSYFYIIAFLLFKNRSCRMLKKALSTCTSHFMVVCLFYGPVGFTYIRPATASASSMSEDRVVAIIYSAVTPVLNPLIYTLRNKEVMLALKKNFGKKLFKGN
Method in brief: as §1

UniProt Q8VGD7 = target: T11, UniProt Q8VGD7
T11 sequence (whole entry): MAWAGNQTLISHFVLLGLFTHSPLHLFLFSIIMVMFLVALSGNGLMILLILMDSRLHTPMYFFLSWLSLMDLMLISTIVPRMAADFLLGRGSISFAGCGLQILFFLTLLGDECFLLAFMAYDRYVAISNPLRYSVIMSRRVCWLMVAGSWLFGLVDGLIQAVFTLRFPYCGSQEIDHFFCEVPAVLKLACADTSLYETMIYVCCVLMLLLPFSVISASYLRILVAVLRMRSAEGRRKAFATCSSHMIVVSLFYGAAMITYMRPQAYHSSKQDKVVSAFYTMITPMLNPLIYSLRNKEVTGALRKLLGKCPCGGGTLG
Method in brief: as §1

UniProt Q8VGH1 = target: T12, UniProt Q8VGH1
T12 sequence (whole entry): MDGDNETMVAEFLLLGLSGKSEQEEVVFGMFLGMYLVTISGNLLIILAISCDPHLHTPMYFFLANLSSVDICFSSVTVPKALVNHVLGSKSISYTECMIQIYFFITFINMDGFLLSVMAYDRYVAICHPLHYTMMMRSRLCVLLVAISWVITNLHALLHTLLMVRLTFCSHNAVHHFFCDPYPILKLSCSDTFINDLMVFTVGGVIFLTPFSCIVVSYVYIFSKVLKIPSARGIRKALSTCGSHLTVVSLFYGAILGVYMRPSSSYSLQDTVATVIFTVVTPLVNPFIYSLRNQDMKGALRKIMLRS
Method in brief: as §1

UniProt Q8VGJ1 = target: T13, UniProt Q8VGJ1
T13 sequence (whole entry): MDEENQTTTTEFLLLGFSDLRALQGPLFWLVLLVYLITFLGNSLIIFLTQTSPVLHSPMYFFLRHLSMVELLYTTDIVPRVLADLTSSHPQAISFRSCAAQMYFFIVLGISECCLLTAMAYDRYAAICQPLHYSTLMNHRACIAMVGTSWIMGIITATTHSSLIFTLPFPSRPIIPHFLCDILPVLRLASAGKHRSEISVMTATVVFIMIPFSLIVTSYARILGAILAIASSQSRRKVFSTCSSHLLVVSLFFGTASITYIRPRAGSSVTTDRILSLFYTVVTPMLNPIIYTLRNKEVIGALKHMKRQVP
Method in brief: as §1

UniProt Q8VGJ5 = target: T14, UniProt Q8VGJ5
T14 sequence (whole entry): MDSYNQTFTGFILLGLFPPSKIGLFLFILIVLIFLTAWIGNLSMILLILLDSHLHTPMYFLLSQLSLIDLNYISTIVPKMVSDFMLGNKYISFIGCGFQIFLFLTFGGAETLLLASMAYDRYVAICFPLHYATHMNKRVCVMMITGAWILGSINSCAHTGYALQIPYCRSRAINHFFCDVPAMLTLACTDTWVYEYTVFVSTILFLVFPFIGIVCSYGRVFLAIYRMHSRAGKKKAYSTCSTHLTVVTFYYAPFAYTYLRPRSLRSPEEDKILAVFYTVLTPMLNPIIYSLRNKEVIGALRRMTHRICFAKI
Method in brief: as §1

UniProt Q8VGL7 = target: T15, UniProt Q8VGL7
T15 sequence (whole entry): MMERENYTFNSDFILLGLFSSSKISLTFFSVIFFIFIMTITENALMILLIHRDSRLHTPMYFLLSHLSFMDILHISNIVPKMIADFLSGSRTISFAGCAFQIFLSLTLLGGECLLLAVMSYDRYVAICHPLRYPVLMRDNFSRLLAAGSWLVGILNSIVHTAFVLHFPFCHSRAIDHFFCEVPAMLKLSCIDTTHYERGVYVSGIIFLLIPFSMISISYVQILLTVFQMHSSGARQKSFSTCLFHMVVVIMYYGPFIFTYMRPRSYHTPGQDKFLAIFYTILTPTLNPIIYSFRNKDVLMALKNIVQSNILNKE
Method in brief: as §1

UniProt Q8VG74 = target: UniProt Q8VG74
Method in brief: as §1

UniProt Q8VGA9 = target: UniProt Q8VGA9
Method in brief: as §1

Measured: odorant receptor agonist call;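 note: active if original authors judged signal statistically different from baseline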

Chain of UniProt Q8VG28 (Q8VG28 as listed by the source): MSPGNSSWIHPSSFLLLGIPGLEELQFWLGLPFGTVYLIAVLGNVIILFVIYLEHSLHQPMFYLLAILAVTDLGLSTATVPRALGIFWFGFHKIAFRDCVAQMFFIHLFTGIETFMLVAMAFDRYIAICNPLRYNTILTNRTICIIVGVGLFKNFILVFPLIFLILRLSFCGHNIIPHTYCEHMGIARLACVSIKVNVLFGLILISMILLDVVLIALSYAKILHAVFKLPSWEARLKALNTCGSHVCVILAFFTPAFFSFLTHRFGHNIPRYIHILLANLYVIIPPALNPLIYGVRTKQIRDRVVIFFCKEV
Chain of UniProt Q8VGA9 (Q8VGA9 as listed by the source): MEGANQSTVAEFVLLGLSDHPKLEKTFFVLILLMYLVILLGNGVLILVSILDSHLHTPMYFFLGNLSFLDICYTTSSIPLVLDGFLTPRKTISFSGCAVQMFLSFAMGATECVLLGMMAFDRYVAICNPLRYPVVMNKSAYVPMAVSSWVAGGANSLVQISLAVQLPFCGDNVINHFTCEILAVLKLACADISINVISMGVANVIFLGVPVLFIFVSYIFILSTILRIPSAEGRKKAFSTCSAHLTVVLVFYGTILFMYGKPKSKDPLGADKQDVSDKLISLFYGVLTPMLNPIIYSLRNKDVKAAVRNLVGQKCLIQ
Chain of UniProt Q8VG74 (Q8VG74 as listed by the source): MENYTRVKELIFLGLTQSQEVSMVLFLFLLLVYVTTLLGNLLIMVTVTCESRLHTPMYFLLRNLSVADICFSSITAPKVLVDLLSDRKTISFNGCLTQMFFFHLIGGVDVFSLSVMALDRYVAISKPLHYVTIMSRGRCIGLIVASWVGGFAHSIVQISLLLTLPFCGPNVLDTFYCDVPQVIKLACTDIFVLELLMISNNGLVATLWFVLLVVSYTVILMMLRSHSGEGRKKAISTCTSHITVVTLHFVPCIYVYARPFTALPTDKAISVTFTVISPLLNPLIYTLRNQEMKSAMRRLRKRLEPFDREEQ

OCCCCCCCCCO
active: UniProt Q8VG64
inactive: UniProt Q8VG27 | UniProt Q8VG53 | UniProt Q8VGB9 | UniProt Q8VGC6 | UniProt Q8VGJ3 | UniProt Q8VGL0

CCCCCO
not listed: UniProt Q8VG27 | UniProt Q8VG53 | UniProt Q8VG64 | UniProt Q8VGB9 | UniProt Q8VGJ3 | UniProt Q8VG74 | UniProt Q8VGA9
inactive: all other assays above

CCCCCCCOC(=O)C(C)C
inactive: UniProt Q8VG27 | UniProt Q8VG53 | UniProt Q8VG64 | UniProt Q8VGB9 | UniProt Q8VGC6 | UniProt Q8VGJ3 | UniProt Q8VGL0

CCCCOC(=O)CCC
inactive: UniProt Q8VG28 | UniProt Q8VGC6

CC(C)=CC1CC(C)CCO1 (configuration not stated)
inactive: UniProt Q8VGC6

OCc1ccccc1
inactive: UniProt Q8VGC6

CCc1ncc(C)nc1CC
inactive: UniProt Q8VG27 | UniProt Q8VG53 | UniProt Q8VG64 | UniProt Q8VGB9 | UniProt Q8VGC6 | UniProt Q8VGJ3 | UniProt Q8VGL0

CCCC(=O)OC
inactive: UniProt Q8VGC6

CCOc1ccccc1
inactive: UniProt Q8VGC6

CCC(=O)OC
inactive: UniProt Q8VGC6

CC1CCCCCCCCCCCCC(=O)C1 (configuration not stated)
inactive: UniProt Q8VG74 | UniProt Q8VGA9

CCCCCCCC(=O)[O-].[H+]
active: UniProt Q8VG28
not listed: UniProt Q8VG27 | UniProt Q8VG53 | UniProt Q8VG64 | UniProt Q8VGB9 | UniProt Q8VGJ3 | UniProt Q8VG74 | UniProt Q8VGA9
inactive: all other assays above

CC(C)CN
inactive: UniProt Q8VGC6

COc1cnccn1
inactive: UniProt Q8VG27 | UniProt Q8VG53 | UniProt Q8VG64 | UniProt Q8VGB9 | UniProt Q8VGC6 | UniProt Q8VGJ3 | UniProt Q8VGL0

CC(C)=CCCC(C)CC=O (configuration not stated)
inactive: UniProt Q8VGC6

Cc1nccnc1C
inactive: UniProt Q8VGC6

CCCCOC(=O)C(C)OC(=O)CCC (configuration not stated)
inactive: UniProt Q8VG49 | UniProt Q8VG77 | UniProt Q8VG96 | UniProt Q8VGC6 | UniProt Q8VGD7 | UniProt Q8VGH1 | UniProt Q8VGJ1 | UniProt Q8VGJ5 | UniProt Q8VGL0 | UniProt Q8VGL7
